Measurements from ChEMBL document CHEMBL4028903 (J Med Chem, 2017).
Activity calls are given as the source filed them. The calls are words filed in the database; no cut-off is given here.

Assays:
[1] = tested on: Rattus norvegicus; experiment: In vivo agonist activity at FXR in Sprague-Dawley rat assessed as induction of SHP mRNA level in ileum at 0.01 mg/kg, po qd for 14 days measured 7 hrs post last dose on day 14 by qPCR analysis; format: functional, organism-based
[2] = tested on: Rattus norvegicus; experiment: In vivo agonist activity at FXR in po dosed Sprague-Dawley rat assessed as induction of FGF15 mRNA level in ileum administered once daily for 14 days measured 7 hrs post last dose on day 14 by qPCR analysis; format: functional
[3] = Drug uptake in Sprague-Dawley rat liver at 0.003 mg/kg, po qd administered via gavage measured 7 hrs post last dose on day 14 by LC-MS/MS analysis; format: ADME, organism-based; details: read-out: Drug uptake
Summary of the method: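 Drug concentration in liver was quantified from tissue homogenates, so these are total levels. Unbound liver concentration was not determined.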

[4] = Drug uptake in Sprague-Dawley rat plasma at 0.003 mg/kg, po qd administered via gavage measured 7 hrs post last dose on day 14 by LC-MS/MS analysis; format: ADME, organism-based
[5] = tested on: Rattus norvegicus; experiment: Dose normalized AUC (0 to 24 hrs) in Sprague-Dawley rat at 3 mg/kg, po qd administered via gavage measured on day 11 by LC-MS/MS analysis; format: ADME, organism-based; details: in vivo
[6] = target: T1, G-protein coupled bile acid receptor 1 (Mus musculus, UniProt Q80SS6); experiment: Agonist activity at mouse TGR5
T1 sequence (Q80SS6 whole entry): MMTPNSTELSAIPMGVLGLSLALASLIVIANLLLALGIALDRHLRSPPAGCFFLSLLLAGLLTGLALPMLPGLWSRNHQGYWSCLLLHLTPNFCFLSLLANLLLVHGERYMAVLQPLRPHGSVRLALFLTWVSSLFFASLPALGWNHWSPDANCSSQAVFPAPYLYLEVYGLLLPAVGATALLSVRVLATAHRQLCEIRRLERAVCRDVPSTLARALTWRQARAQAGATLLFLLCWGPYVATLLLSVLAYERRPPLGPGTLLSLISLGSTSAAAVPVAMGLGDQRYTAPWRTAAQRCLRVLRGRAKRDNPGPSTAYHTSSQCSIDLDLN

[7] = Half life in rat at 3 mg/kg, iv by LC-MS/MS analysis; format: ADME, organism-based; details: in vivo
Summary of the method: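 Single IV dose given as a solution. Mouse and rat received it in 75% PEG300:25% D5W. Dog received it in 20% PEG300, 5% solutol and 75% carbonate buffer pH = 8. Plasma was sampled for PK parameters.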

[8] = Oral bioavailability in mouse at 10 mg/kg administered via gavage by LC-MS/MS analysis; format: ADME, organism-based; details: in vivo
Summary of the method: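 IV dosing used a solution in 75% PEG300:25% D5W for mouse and rat, and a solution in 20% PEG300, 5% solutol, 75% carbonate buffer pH 8 for dog. PO dosing used a suspension in 0.5% methylcellulose, 0.5% Tween80, 99% water for all three species.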

[9] = tested on: Mus musculus; experiment: Drug metabolism in mouse assessed as taurine conjugated metabolite formation at 5 mg/kg, iv or 10 mg/kg, po administered via gavage by LC-MS/MS analysis; format: ADME, organism-based; details: in vivo
[10] = tested on: Rattus norvegicus; experiment: Drug metabolism in rat assessed as taurine conjugated metabolite formation at 3 mg/kg, iv or 1 mg/kg, po administered via gavage by LC-MS/MS analysis; format: ADME, organism-based; details: in vivo

With `O=C(O)c1cc(F)c2nc(N3C4CCC3CC(OCc3c(-c5ccccc5OC(F)(F)F)noc3C3CC3)C4)sc2c1` (stereo not given) the Activity [1] was “Active”, the ED50 [2] was 0.05 mg/kg and the concentration at 7 h [3] was 2.3 nM. For the same molecule, the concentration at 7 h [4] was 0.12 nM, the AUC/dose [5] was 563 nM·h and the EC50 [6] was > 10 µM. The half-life [7] was 3.7 h, the bioavailability [8] was 9.2% and the Drug metabolism [9] was “Metabolite_Notdetected”. The Drug metabolism [10] was “Metabolite_Notdetected”.
